Test results published in ChEMBL document CHEMBL1165860, “Synthesis and potential cytotoxic activity of new phenanthrylphenol-pyrrolobenzodiazepines” (2010).
Calls of active or inactive are those of the source. No cut-off for these calls is given here.

Experiments:
NCI/ADR-RES = assay: Growth inhibition of human NCI/ADR-RES cells after 24 hrs by MTT assay; format: functional
MCF7 [1] = assay: Increase of cytosolic cytochrome c level in human MCF7 cells at 2 uM after 24 hrs by Western blot analysis; format: functional, cell-based
In short: (§1)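 MCF-7 cells were grown in DMEM with 10% FCS and penicillin/streptomycin at 37 °C in 5% CO2, then treated for 24 h. Cells were lysed in ice-cold RIPA buffer with protease inhibitors and NaF. Protein was measured by Bradford assay, and 30 µg per lane was run on 12% SDS-PAGE and transferred to PVDF. Antibody steps: primary at 4 °C overnight, HRP secondary 1:2000, chemiluminescent detection.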

786-0 = assay: Growth inhibition of human 786-0 cells after 24 hrs by MTT assay; format: functional; conditions: 786-0, 24 h
EKVX = assay: Growth inhibition of human EKVX cells after 24 hrs by MTT assay; format: functional
SK-MEL-28 = assay: Growth inhibition of human SK-MEL-28 cells after 24 hrs by MTT assay; format: functional; conditions: SK-MEL-28, 24 h
MCF7 [2] = assay: Cell cycle arrest in human MCF7 cells assessed as accumulation at G1 phase at 2 uM after 24 hrs using propidium iodide staining by flow cytometry; format: functional
In short: (§2)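 MCF-7 cells were grown in DMEM with 10% fetal calf serum, penicillin and streptomycin, at 37 °C in 5% CO2. They were treated for 24 h at 2 and 4 µM, with DMSO-treated cells as controls. Cells were trypsinised, fixed in ice-cold 70% ethanol at 4 °C for 30 min, and RNaseA-treated at 37 °C for 30 min. Phases were read by flow cytometry.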

NCI-H322M = assay: Growth inhibition of human NCI-H322M cells after 24 hrs by MTT assay; format: functional
MCF7 [3] = assay: Cell cycle arrest in human MCF7 cells assessed as accumulation at S phase at 4 uM after 24 hrs using propidium iodide staining by flow cytometry; format: functional; in short: as §2
BT-549 = assay: Growth inhibition of human BT549 cells after 24 hrs by MTT assay; format: functional; conditions: BT-549, 24 h
ACHN = assay: Growth inhibition of human ACHN cells after 24 hrs by MTT assay; format: functional
Nucleic Acid = assay: Inhibition of Escherichia coli pBR322 DNA cleavage after 16 hrs by RED100-restriction endonuclease digestion assay; format: nucleic-acid assay
In short: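 pBR322 DNA was preincubated with compound at final 2, 4, 8, 16 and 32 µM for 16 h at 37 °C. BamHI (10 U/µl) in BamHI buffer was then added for 2 h at 37 °C. Products were separated on agarose in 0.5× Tris–acetate EDTA at 80 V for 1 h and stained with ethidium bromide. Cut and uncut DNA served as controls.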

MCF7 [4] = assay: Cell cycle arrest in human MCF7 cells assessed as accumulation at G0 phase at 2 uM after 24 hrs using propidium iodide staining by flow cytometry; format: functional; in short: as §2
SNB-75 = assay: Growth inhibition of human SNB75 cells after 24 hrs by MTT assay; format: functional; conditions: SNB-75, 24 h
IGROV-1 = assay: Growth inhibition of human IGROV1 cells after 24 hrs by MTT assay; format: functional; conditions: IGROV-1, 24 h
RXF 393 = assay: Growth inhibition of human RXF393 cells after 24 hrs by MTT assay; format: functional; conditions: RXF 393, 24 h
MCF7 [5] = assay: Cell cycle arrest in human MCF7 cells assessed as accumulation at G2/M phase at 2 uM after 24 hrs using propidium iodide staining by flow cytometry; format: functional; in short: as §2
MCF7 [6] = assay: Induction of apoptosis in human MCF7 cells assessed as increase of caspase 8 activation at 4 uM after 1 hr by […] method; format: functional, cell-based
In short: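 Colorimetric caspase-8 kit on lysates of treated MCF-7 cells. The IETD-pNA substrate was incubated with cell lysate at 37 °C for 1 h, and absorbance was read at 405 nm. Untreated cells served as the control.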

[7] = Growth inhibition of human […] cells after 24 hrs by MTT assay; format: functional
UACC-257 = assay: Growth inhibition of human UACC257 cells after 24 hrs by MTT assay; format: functional; conditions: UACC-257, 24 h
U-251 = assay: Growth inhibition of human U251 cells after 24 hrs by MTT assay; format: functional; conditions: U-251, 24 h
HOP-62 = assay: Growth inhibition of human HOP62 cells after 24 hrs by MTT assay; format: functional; conditions: HOP-62, 24 h
MCF7 [8] = assay: Increase of PARP cleavage in human MCF7 cells at 4 uM after 24 hrs by Western blot analysis; format: functional, cell-based; in short: as §1
[9] = Growth inhibition of human Hs 578T cells after 24 hrs by MTT assay; format: functional
SK-OV-3 = assay: Growth inhibition of human SKOV3 cells after 24 hrs by MTT assay; format: functional; conditions: SK-OV-3, 24 h
HT-29 = assay: Growth inhibition of human HT-29 cells after 24 hrs by MTT assay; format: functional; conditions: HT-29, 24 h
HCT-15 = assay: Growth inhibition of human HCT15 cells after 24 hrs by MTT assay; format: functional; conditions: HCT-15, 24 h
OVCAR-4 = assay: Growth inhibition of human OVCAR4 cells after 24 hrs by MTT assay; format: functional; conditions: OVCAR-4, 24 h
HCT-116 = assay: Growth inhibition of human HCT116 cells after 24 hrs by MTT assay; format: functional; conditions: HCT-116, 24 h
MDA-MB-435 = assay: Growth inhibition of human MDA-MB-435 cells after 24 hrs by MTT assay; format: functional; conditions: MDA-MB-435, 24 h
HCC 2998 = assay: Growth inhibition of human HCC2998 cells after 24 hrs by MTT assay; format: functional; conditions: HCC 2998, 24 h
CAKI-1 = assay: Growth inhibition of human Caki1 cells after 24 hrs by MTT assay; format: functional; conditions: CAKI-1, 24 h
A498 = assay: Growth inhibition of human A498 cells after 24 hrs by MTT assay; format: functional; conditions: A498, 24 h
SNB-19 = assay: Growth inhibition of human SNB19 cells after 24 hrs by MTT assay; format: functional; conditions: SNB-19, 24 h
NCI-H23 = assay: Growth inhibition of human NCI-H23 cells after 24 hrs by MTT assay; format: functional; conditions: NCI-H23, 24 h
MOLT-4 = assay: Growth inhibition of human MOLT4 cells after 24 hrs by MTT assay; format: functional; conditions: MOLT-4, 24 h
NCI-H460 = assay: Growth inhibition of human NCI-H460 cells after 24 hrs by MTT assay; format: functional; conditions: NCI-H460, 24 h
UO-31 = assay: Growth inhibition of human UO31 cells after 24 hrs by MTT assay; format: functional; conditions: UO-31, 24 h
HOP-92 = assay: Growth inhibition of human HOP92 cells after 24 hrs by MTT assay; format: functional; conditions: HOP-92, 24 h

**Q.** For `COc1cc2c(cc1OCCCOc1ccc(-c3cc4ccccc4c4ccccc34)cc1)N=C[C@@H]1CCCN1C2=O`, which GI50 (NCI/ADR-RES) is on record?
**A.** Its GI50 is 1670 nM.

**Q.** What about the Activity (MCF7 [1]) of the same molecule?
**A.** Its Activity is “Active”.

**Q.** What about the GI50 (786-0) of the same molecule?
**A.** Its GI50 is 700 nM.

**Q.** And the GI50 (EKVX)?
**A.** The GI50 was 1050 nM.

**Q.** And the GI50 (SK-MEL-28)?
**A.** Its GI50 is 1260 nM.

**Q.** And the Activity (MCF7 [2])?
**A.** Its Activity is 68.99%.

**Q.** What about the GI50 (NCI-H322M) of the same molecule?
**A.** The GI50 was 1590 nM.

**Q.** What about the Activity (MCF7 [3]) of the same molecule?
**A.** Its Activity is 13.05%.

**Q.** And the GI50 (BT-549)?
**A.** The GI50 was 270 nM.

**Q.** And the GI50 (ACHN)?
**A.** The GI50 was 1260 nM.

**Q.** What about the inhibition (Nucleic Acid) of the same molecule?
**A.** The inhibition was “Dose-dependent effect”.

**Q.** What about the Activity (MCF7 [4]) of the same molecule?
**A.** The Activity was 4.47%.

**Q.** What about the GI50 (SNB-75) of the same molecule?
**A.** Its GI50 is 210 nM.

**Q.** What about the GI50 (IGROV-1) of the same molecule?
**A.** Its GI50 is 120 nM.

**Q.** What about the GI50 (RXF 393) of the same molecule?
**A.** Its GI50 is 240 nM.

**Q.** And the Activity (MCF7 [5])?
**A.** Its Activity is 10.7%.

**Q.** And the Activity (MCF7 [6])?
**A.** Its Activity is “Active”.

**Q.** And the GI50 [7]?
**A.** The GI50 was 190 nM.

**Q.** What about the GI50 (UACC-257) of the same molecule?
**A.** Its GI50 is 1360 nM.

**Q.** What about the GI50 (U-251) of the same molecule?
**A.** The GI50 was 910 nM.

**Q.** What about the GI50 (HOP-62) of the same molecule?
**A.** The GI50 was 1000 nM.

**Q.** What about the Activity (MCF7 [8]) of the same molecule?
**A.** Its Activity is “Active”.

**Q.** And the GI50 [9]?
**A.** Its GI50 is 1020 nM.

**Q.** What about the GI50 (SK-OV-3) of the same molecule?
**A.** The GI50 was 1560 nM.

**Q.** And the GI50 (HT-29)?
**A.** Its GI50 is 890 nM.

**Q.** And the GI50 (HCT-15)?
**A.** Its GI50 is 1180 nM.

**Q.** And the GI50 (OVCAR-4)?
**A.** The GI50 was 580 nM.

**Q.** What about the GI50 (HCT-116) of the same molecule?
**A.** Its GI50 is 250 nM.

**Q.** What about the GI50 (MDA-MB-435) of the same molecule?
**A.** Its GI50 is 240 nM.

**Q.** What about the GI50 (HCC 2998) of the same molecule?
**A.** The GI50 was 1210 nM.

**Q.** What about the GI50 (CAKI-1) of the same molecule?
**A.** The GI50 was 400 nM.

**Q.** What about the GI50 (A498) of the same molecule?
**A.** The GI50 was 690 nM.

**Q.** And the GI50 (SNB-19)?
**A.** Its GI50 is 1160 nM.

**Q.** And the GI50 (NCI-H23)?
**A.** The GI50 was 1410 nM.

**Q.** What about the GI50 (MOLT-4) of the same molecule?
**A.** The GI50 was 180 nM.

**Q.** And the GI50 (NCI-H460)?
**A.** The GI50 was 1040 nM.

**Q.** And the GI50 (UO-31)?
**A.** Its GI50 is 160 nM.

**Q.** And the GI50 (HOP-92)?
**A.** The GI50 was 360 nM.
